Assay results published in ChEMBL document CHEMBL5674868, “Cancer Cells Hijack PRC2 to Modify Multiple Cytokine Pathways” (PLoS One, 2015).
The source made the active and inactive calls. The calls are words filed in the database; no cut-off is given here.

Legend:
Assay type in all cases: cell-based
[1] = target: Histone-lysine N-methyltransferase EZH2 (Homo sapiens) (UniProt Q15910); assay: Inhibition of EZH2 in human ASPC1 cells assessed as effect on HPRT mRNA level after 6 hrs by RT-PCR analysis
Chain of Histone-lysine N-methyltransferase EZH2 (Homo sapiens) (Q15910 whole entry, looked up): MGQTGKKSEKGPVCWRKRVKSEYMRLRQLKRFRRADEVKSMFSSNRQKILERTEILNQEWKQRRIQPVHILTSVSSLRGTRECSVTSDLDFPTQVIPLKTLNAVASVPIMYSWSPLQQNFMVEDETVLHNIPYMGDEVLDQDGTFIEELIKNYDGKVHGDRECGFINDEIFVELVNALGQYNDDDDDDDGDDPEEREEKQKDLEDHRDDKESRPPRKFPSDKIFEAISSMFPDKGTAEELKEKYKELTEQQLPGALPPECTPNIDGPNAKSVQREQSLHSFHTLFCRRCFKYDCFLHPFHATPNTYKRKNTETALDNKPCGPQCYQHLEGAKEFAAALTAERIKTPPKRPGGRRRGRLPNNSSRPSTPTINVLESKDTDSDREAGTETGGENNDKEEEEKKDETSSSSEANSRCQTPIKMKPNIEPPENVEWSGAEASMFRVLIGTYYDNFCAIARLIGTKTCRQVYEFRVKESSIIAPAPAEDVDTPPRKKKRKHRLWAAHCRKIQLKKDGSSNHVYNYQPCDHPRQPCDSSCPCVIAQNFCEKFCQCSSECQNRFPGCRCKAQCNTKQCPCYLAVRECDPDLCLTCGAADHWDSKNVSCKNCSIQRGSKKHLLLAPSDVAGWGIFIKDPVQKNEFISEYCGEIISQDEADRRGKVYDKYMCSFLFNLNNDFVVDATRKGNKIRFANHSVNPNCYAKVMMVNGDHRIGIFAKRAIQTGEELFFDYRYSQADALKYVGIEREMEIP
In short: (§1)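 Cells were treated for two four-day cycles with 2 μM GSK343 or UNC1999, then left untreated or stimulated with human IFNγ for 6 h. mRNA was measured by reverse transcription quantitative PCR and normalized to β-actin. Three biological replicates were run per treatment group.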

[2] = target: Histone-lysine N-methyltransferase EZH2 (Homo sapiens) (UniProt Q15910); assay: Inhibition of EZH2 in human A549 cells assessed as increase in TNF-alpha-induced CCL-5 level for 24 hrs by multiplexing laser bead assay
In short: (§2)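 A549 cells were pretreated with vehicle or UNC1999 over two four-day cycles at 2 μM. They were seeded at 3×10^4/well, rested for 4 h, then exposed for 24 h to no stimulus, 5 μg/ml E. coli LPS or 10 U/ml TNFα. Secreted cytokines in the supernatants were quantified by a 41-plex laser bead assay.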

[3] = target: Histone-lysine N-methyltransferase EZH2 (Homo sapiens) (UniProt Q15910); assay: Inhibition of EZH2 in human MCF7 cells assessed as effect on IRF1 mRNA level after 6 hrs by RT-PCR analysis; in short: as §1
[4] = target: Histone-lysine N-methyltransferase EZH2 (Homo sapiens) (UniProt Q15910); assay: Inhibition of EZH2 in human A549 cells assessed as increase in TNF-alpha-induced VEGFA level for 24 hrs by multiplexing laser bead assay; in short: as §2
[5] = target: Histone-lysine N-methyltransferase EZH2 (Homo sapiens) (UniProt Q15910); assay: Inhibition of EZH2 in human A549 cells assessed as increase in LPS-induced IL-6 level for 24 hrs by ELISA
In short: (§3)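 A549 cells were pretreated for two four-day cycles with 2 μM UNC1999 or with DMSO. They were seeded at 3×10^4/well, allowed to settle for 4 h, then given the indicated concentrations of IFNγ, IL1β, LPS or TNFα for 24 h. Secreted IL6, IL8 or CXCL10 in the supernatant was measured by ELISA in duplicate. n = 3; ANOVA followed by Fisher test.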

[6] = target: Histone-lysine N-methyltransferase EZH2 (Homo sapiens) (UniProt Q15910); assay: Inhibition of EZH2 in human A549 cells assessed as increase in LPS-induced CSF-3 level for 24 hrs by multiplexing laser bead assay; in short: as §2
[7] = target: Histone-lysine N-methyltransferase EZH2 (Homo sapiens) (UniProt Q15910); assay: Inhibition of EZH2 in human A549 cells assessed as increase in TNF-alpha-induced CXCL-10 level for 24 hrs by multiplexing laser bead assay; in short: as §2
[8] = target: Histone-lysine N-methyltransferase EZH2 (Homo sapiens) (UniProt Q15910); assay: Inhibition of EZH2 in human A549 cells assessed as increase in TNF-alpha-induced PDGFA level for 24 hrs by multiplexing laser bead assay; in short: as §2
[9] = target: Histone-lysine N-methyltransferase EZH2 (Homo sapiens) (UniProt Q15910); assay: Inhibition of EZH2 in human A549 cells assessed as decrease in H3K27me3 levels at 2 uM after 6 hrs by Western blot analysis
[10] = target: Histone-lysine N-methyltransferase EZH2 (Homo sapiens) (UniProt Q15910); assay: Inhibition of EZH2 in human AsPC1 cells assessed as decrease in H3K27me3 levels at 2 uM after 6 hrs by Western blot analysis
[11] = target: Histone-lysine N-methyltransferase EZH2 (Homo sapiens) (UniProt Q15910); assay: Inhibition of EZH2 in human HeLa cells assessed as effect on IRF1 mRNA level after 6 hrs by RT-PCR analysis in presence of IFN-gamma; in short: as §1
[12] = target: Histone-lysine N-methyltransferase EZH2 (Homo sapiens) (UniProt Q15910); assay: Inhibition of EZH2 in human ASPC1 cells assessed as increase in IFN-gamma-induced SUZ12-repressed ISGs mRNA level after 6 hrs by RT-PCR analysis; in short: as §1
[13] = target: Histone-lysine N-methyltransferase EZH2 (Homo sapiens) (UniProt Q15910); assay: Inhibition of EZH2 in human A549 cells assessed as effect on IRF1 mRNA level after 6 hrs by RT-PCR analysis; in short: as §1
[14] = target: Histone-lysine N-methyltransferase EZH2 (Homo sapiens) (UniProt Q15910); assay: Inhibition of EZH2 in human A549 cells assessed as increase in LPS-induced CCL-5 level for 24 hrs by multiplexing laser bead assay; in short: as §2
[15] = target: Histone-lysine N-methyltransferase EZH2 (Homo sapiens) (UniProt Q15910); assay: Inhibition of EZH2 in human A549 cells assessed as effect on HPRT mRNA level after 6 hrs by RT-PCR analysis; in short: as §1
[16] = target: Histone-lysine N-methyltransferase EZH2 (Homo sapiens) (UniProt Q15910); assay: Inhibition of EZH2 in human MCF7 cells assessed as effect on HPRT mRNA level after 6 hrs by RT-PCR analysis; in short: as §1
[17] = target: Histone-lysine N-methyltransferase EZH2 (Homo sapiens) (UniProt Q15910); assay: Inhibition of EZH2 in human A549 cells assessed as increase in LPS-induced VEGF-A level for 24 hrs by multiplexing laser bead assay; in short: as §2
[18] = target: Histone-lysine N-methyltransferase EZH2 (Homo sapiens) (UniProt Q15910); assay: Inhibition of EZH2 in human MCF7 cells assessed as effect on PITX2 mRNA level after 6 hrs by RT-PCR analysis
In short: (§4)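 Cells pretreated for two 4-day cycles with 2 µM GSK343 or UNC1999, then left unstimulated or given human IFNγ for 6 h. RNA reverse-transcribed and measured by quantitative PCR, normalized to β-actin. Three biological replicates per treatment group.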

[19] = target: Histone-lysine N-methyltransferase EZH2 (Homo sapiens) (UniProt Q15910); assay: Inhibition of EZH2 in human A549 cells assessed as increase in IL-1beta-induced IL-6 level for 24 hrs by ELISA; in short: as §3
[20] = target: Histone-lysine N-methyltransferase EZH2 (Homo sapiens) (UniProt Q15910); assay: Inhibition of EZH2 in human MCF7 cells assessed as increase in IFN-gamma-induced SUZ12-repressed ISGs mRNA level after 6 hrs by RT-PCR analysis; in short: as §4
[21] = target: Histone-lysine N-methyltransferase EZH2 (Homo sapiens) (UniProt Q15910); assay: Inhibition of EZH2 in human HeLa cells assessed as effect on PITX2 mRNA level after 6 hrs by RT-PCR analysis in presence of IFN-gamma; in short: as §1
[22] = target: Histone-lysine N-methyltransferase EZH2 (Homo sapiens) (UniProt Q15910); assay: Inhibition of EZH2 in human HeLa cells assessed as increase in IFN-gamma-induced SUZ12-repressed ISGs mRNA level after 6 hrs by RT-PCR analysis; in short: as §1
[23] = target: Histone-lysine N-methyltransferase EZH2 (Homo sapiens) (UniProt Q15910); assay: Inhibition of EZH2 in human HeLa cells assessed as effect on PITX2 mRNA level after 6 hrs by RT-PCR analysis; in short: as §1
[24] = target: Histone-lysine N-methyltransferase EZH2 (Homo sapiens) (UniProt Q15910); assay: Inhibition of EZH2 in human A549 cells assessed as increase in TNF-alpha-induced IL-6 level for 24 hrs by ELISA; in short: as §3
[25] = target: Histone-lysine N-methyltransferase EZH2 (Homo sapiens) (UniProt Q15910); assay: Inhibition of EZH2 in human A549 cells assessed as increase in LPS-induced PDGFA level for 24 hrs by multiplexing laser bead assay; in short: as §2
[26] = target: Histone-lysine N-methyltransferase EZH2 (Homo sapiens) (UniProt Q15910); assay: Inhibition of EZH2 in human A549 cells assessed as increase in IFN-gamma-induced SUZ12-repressed ISGs mRNA level after 6 hrs by RT-PCR analysis; in short: as §1
[27] = target: Histone-lysine N-methyltransferase EZH2 (Homo sapiens) (UniProt Q15910); assay: Inhibition of EZH2 in human A549 cells assessed as effect on PITX2 mRNA level after 6 hrs by RT-PCR analysis in presence of IFN-gamma; in short: as §1

Compound: CCCc1cc(C)[nH]c(=O)c1CNC(=O)c1cc(-c2ccc(N3CCN(C(C)C)CC3)nc2)cc2c1cnn2C(C)C
- inhibition [1]: inactive
- inhibition [2]: Active
- inhibition [3]: inactive
- inhibition [4]: Active
- inhibition [5]: Active
- inhibition [6]: Active
- inhibition [7]: Active
- inhibition [8]: Active
- inhibition [9]: Active
- inhibition [10]: Active
- inhibition [11]: inactive
- inhibition [12]: Active
- inhibition [13]: inactive
- inhibition [14]: Active
- inhibition [15]: inactive
- inhibition [16]: inactive
- inhibition [17]: Active
- inhibition [18]: inactive
- inhibition [19]: Active
- inhibition [20]: Active
- inhibition [21]: inactive
- inhibition [22]: Active
- inhibition [23]: inactive
- inhibition [24]: Active
- inhibition [25]: Active
- inhibition [26]: Active
- inhibition [27]: inactive
